Results: ChEMBL document CHEMBL4118206, “Synthesis, characterization and cytotoxicity studies of 1,2,3-triazoles and 1,2,4-triazolo [1,5-a] pyrimidines in human breast cancer cells” (Bioorg Med Chem Lett, 2018)
Active and inactive are the calls of the source. The rule behind the calls is not given here.

Assays:
[1] = system: BT-474; assay: Cytotoxicity against human BT474 cells assessed as cell growth inhibition after 72 hrs by alamar blue assay; assay type: functional, cell-based; conditions: BT-474, 72 h
[2] = target: Vascular endothelial growth factor receptor 1 (Homo sapiens) (UniProt P17948); assay: Inhibition of VEGFR1 in human MCF7 cells assessed as downregulation of protein expression at 0.5 uM after 48 hrs by Western blot method relative to beta-actin; assay type: cell-based
Sequence of Vascular endothelial growth factor receptor 1 (Homo sapiens) (P17948 whole entry): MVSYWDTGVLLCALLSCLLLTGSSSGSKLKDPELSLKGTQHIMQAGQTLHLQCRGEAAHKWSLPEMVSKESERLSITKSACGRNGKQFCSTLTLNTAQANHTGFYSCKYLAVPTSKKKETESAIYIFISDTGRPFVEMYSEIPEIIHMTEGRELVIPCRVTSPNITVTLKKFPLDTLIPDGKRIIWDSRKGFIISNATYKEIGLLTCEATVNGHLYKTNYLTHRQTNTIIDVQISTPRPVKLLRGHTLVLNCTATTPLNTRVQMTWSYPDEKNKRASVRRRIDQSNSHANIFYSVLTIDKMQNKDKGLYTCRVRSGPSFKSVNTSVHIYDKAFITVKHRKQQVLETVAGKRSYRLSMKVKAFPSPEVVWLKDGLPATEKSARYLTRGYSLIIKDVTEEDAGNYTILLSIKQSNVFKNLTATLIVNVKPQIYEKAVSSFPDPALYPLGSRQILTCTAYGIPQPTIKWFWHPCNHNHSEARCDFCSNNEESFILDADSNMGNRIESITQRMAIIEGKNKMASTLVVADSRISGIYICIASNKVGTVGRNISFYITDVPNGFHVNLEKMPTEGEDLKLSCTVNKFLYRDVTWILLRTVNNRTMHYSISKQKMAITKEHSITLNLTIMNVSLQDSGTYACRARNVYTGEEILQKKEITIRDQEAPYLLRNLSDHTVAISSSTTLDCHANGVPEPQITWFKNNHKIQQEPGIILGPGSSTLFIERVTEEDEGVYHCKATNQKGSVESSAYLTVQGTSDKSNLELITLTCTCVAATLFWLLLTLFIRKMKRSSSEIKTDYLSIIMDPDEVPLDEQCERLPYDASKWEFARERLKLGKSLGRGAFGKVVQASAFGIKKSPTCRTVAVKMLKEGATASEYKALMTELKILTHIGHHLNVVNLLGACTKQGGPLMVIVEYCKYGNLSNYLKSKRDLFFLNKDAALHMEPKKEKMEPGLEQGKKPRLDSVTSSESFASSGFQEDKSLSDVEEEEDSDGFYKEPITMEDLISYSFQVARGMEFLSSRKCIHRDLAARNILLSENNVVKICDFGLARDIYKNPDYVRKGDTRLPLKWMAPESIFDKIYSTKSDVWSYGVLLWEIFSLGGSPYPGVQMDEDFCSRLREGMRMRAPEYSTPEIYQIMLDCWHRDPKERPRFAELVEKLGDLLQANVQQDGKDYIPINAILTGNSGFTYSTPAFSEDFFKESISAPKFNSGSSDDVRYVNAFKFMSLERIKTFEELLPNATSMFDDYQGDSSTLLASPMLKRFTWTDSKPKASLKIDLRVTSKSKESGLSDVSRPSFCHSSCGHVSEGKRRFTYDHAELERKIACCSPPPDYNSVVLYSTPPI
Outline: (§1)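 MCF7 cells were seeded at 300,000 per 6 cm dish in RPMI + 10% FBS and grown 24 h. They were then treated in RPMI + 2% FBS for 48 h, harvested and immunoblotted at 40 µg protein per lane. Blots were probed with primary antibodies against VEGFR1 and β-actin.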

[3] = system: MCF7; assay: Cytotoxicity against human MCF7 cells assessed as cell growth inhibition at 25 uM by alamar blue assay; assay type: functional, cell-based; conditions: TDE = time-dependent effect
Outline: (§2)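 MCF7 cells were seeded at 5000 per well. After 24 h they were exposed to 25 µM compound. Viability was read with AlamarBlue after a 4 h reagent incubation at 24, 48 and 72 h of treatment.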

[4] = system: Ishikawa; assay: Cytotoxicity against human Ishikawa cells assessed as cell growth inhibition after 72 hrs by alamar blue assay; assay type: functional, cell-based
[5] = system: MCF7; assay: Cytotoxicity against human MCF7 cells assessed as cell growth inhibition after 72 hrs by alamar blue assay; assay type: functional, cell-based; conditions: MCF7, 72 h
[6] = system: MCF7; assay: Effect on beta-actin protein expression in human MCF7 cells at 0.5 to 2 uM after 48 hrs by Western blot method; assay type: ADME, cell-based; conditions: mcf7, 48 h; outline: as §1
[7] = target: Vascular endothelial growth factor receptor 1 (Homo sapiens) (UniProt P17948); assay: Inhibition of VEGFR1 in human MCF7 cells assessed as downregulation of protein expression after 48 hrs by Western blot method; assay type: cell-based; outline: as §1
[8] = system: MDA-MB-231; assay: Cytotoxicity against human MDA-MB-231 cells assessed as cell growth inhibition after 72 hrs by alamar blue assay; assay type: functional, cell-based; conditions: MDA-MB-231, 72 h
[9] = target: Vascular endothelial growth factor receptor 1 (Homo sapiens) (UniProt P17948); assay: Inhibition of VEGFR1 in human MCF7 cells assessed as downregulation of protein expression at 1 uM after 48 hrs by Western blot method relative to beta-actin; assay type: cell-based; outline: as §1
[10] = target: Vascular endothelial growth factor receptor 1 (Homo sapiens) (UniProt P17948); assay: Inhibition of VEGFR1 in human MCF7 cells assessed as downregulation of protein expression at 2 uM after 48 hrs by Western blot method relative to beta-actin; assay type: cell-based; outline: as §1
[11] = system: MCF7; assay: Cytotoxicity against human MCF7 cells assessed as cell growth inhibition at 25 uM after 72 hrs by alamar blue assay; assay type: functional, cell-based; outline: as §2
[12] = system: MDA-MB-231; assay: Cytotoxicity against human MDA-MB-231 cells assessed as cell growth inhibition at 25 uM after 72 hrs by alamar blue assay; assay type: functional, cell-based
[13] = system: MCF7; assay: Effect on beta-actin protein expression in human MCF7 cells at 5 to 15 uM after 48 hrs by Western blot method; assay type: ADME, cell-based; conditions: mcf7, 48 h; outline: as §1
[14] = target: Vascular endothelial growth factor receptor 1 (Homo sapiens) (UniProt P17948); assay: Inhibition of VEGFR1 in human MCF7 cells assessed as downregulation of protein expression at 15 uM after 48 hrs by Western blot method relative to beta-actin; assay type: cell-based; outline: as §1
[15] = target: Vascular endothelial growth factor receptor 1 (Homo sapiens) (UniProt P17948); assay: Inhibition of VEGFR1 in human MCF7 cells assessed as downregulation of protein expression at 5 uM after 48 hrs by Western blot method relative to beta-actin; assay type: cell-based; outline: as §1
[16] = target: Vascular endothelial growth factor receptor 1 (Homo sapiens) (UniProt P17948); assay: Inhibition of VEGFR1 in human MCF7 cells assessed as downregulation of protein expression at 10 uM after 48 hrs by Western blot method relative to beta-actin; assay type: cell-based; outline: as §1

Row | SMILES | IC50 [5] | IC50 [8] | growth inhibition (GI) [11] | growth inhibition (GI) [12] | further results
1 | CCOc1cc(F)ccc1-c1ccc(-n2cc(-c3ccccc3)nn2)cc1 | 1.69 µM | 4.81 µM |  |  | IC50 [1]: 4.08 µM; fold change (FC) [2]: 0.8; growth inhibition (GI) [3]: Tde; IC50 [4]: 1.97 µM; Activity [6]: Non-Toxic; inhibition [7]: Dose-dependent effect; fold change (FC) [9]: 0.29; fold change (FC) [10]: 0.54
2 | COc1ccc(F)cc1-c1ccn2ncnc2n1 | > 100 µM | > 100 µM | inactive | inactive | 
3 | N#Cc1cncc(-c2ccc(-n3cc(-c4ccccc4)nn3)cc2)c1 | < 50 µM |  |  |  | 
4 | CS(=O)(=O)c1cccc(-c2ccc(-n3cc(-c4ccccc4)nn3)cc2)c1 | < 50 µM |  |  |  | 
5 | N#Cc1cncc(-c2ccn3ncnc3n2)c1 |  | > 100 µM | inactive | inactive | 
6 | Clc1ccccc1-c1ccc(-n2cc(-c3ccccc3)nn2)cc1 | < 50 µM |  |  |  | 
7 | COc1ccc(F)cc1-c1ccc(-n2cc(-c3ccccc3)nn2)cc1 | < 50 µM |  |  |  | 
8 | Fc1ccc(-c2ccn3ncnc3n2)cn1 | > 100 µM | > 100 µM | inactive | inactive | 
9 | Clc1ccccc1-c1ccn2ncnc2n1 | > 100 µM | > 100 µM | inactive | inactive | 
10 | c1ccc(-c2ccc(-n3cc(-c4ccccc4)nn3)cc2)cc1 | < 50 µM |  |  |  | 
11 | CCOc1cc(F)ccc1-c1ccn2ncnc2n1 | 93.8 µM | 50.3 µM | inactive | inactive | 
12 | Clc1ccccc1-c1ccccc1-c1ccn2ncnc2n1 | > 100 µM | > 100 µM | inactive | inactive | 
13 | Fc1ccc(Cl)cc1-c1ccn2ncnc2n1 |  | > 100 µM | inactive | inactive | 
14 | Cc1ccccc1-c1ccc(-n2cc(-c3ccccc3)nn2)cc1 | < 50 µM |  |  |  | 
15 | Fc1ccc(Cl)cc1-c1ccc(-n2cc(-c3ccccc3)nn2)cc1 | < 50 µM |  |  |  | 
16 | c1ccc(-c2ccn3ncnc3n2)cc1 | 3.91 µM | > 100 µM |  | inactive | 
17 | c1ccc(-c2cn(-c3ccc(-c4cc5ccccc5s4)cc3)nn2)cc1 | 14.4 µM |  |  |  | IC50 [1]: < 50 µM; Activity [13]: Non-Toxic; inhibition [7]: Dose-dependent effect; fold change (FC) [14]: 0.63; fold change (FC) [15]: 0.8; fold change (FC) [16]: 0.7
